From ChEMBL document CHEMBL4373708 (J Med Chem, 2019) come the findings set out here.

This series is described as follows: Drug uptake in mouse serum at 5 mg/kg, po or ip measured after 16 hrs by LC-MS analysis. To be noted: in vivo. It is filed as ADME, organism-based. The method in brief: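 Single intraperitoneal or oral dose in mice at 5 mg/kg (vehicle: saline with 5% DMSO and 10% Kolliphor HS 15) or 10 mg/kg (vehicle: PBS with 5% DMSO and 20% (2-hydroxypropyl)-β-cyclodextrin). Blood taken by retroorbital puncture at set times, serum separated by centrifugation at 4000 g for 20 min at 24 °C, compound quantified by LC/MS.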

On to `Cc1c(CC(=O)O)c(=O)oc2c(C)c(OCc3cccc(C(F)(F)F)c3)ccc12`, for which the Drug uptake result is “Active”.
